# Measured values taken from paper PMC2750823 (Molecular cancer therapeutics, 2009).
# How the values were obtained:
# H1299 = details: cited from earlier work
# Mcl-1 = details: cited from earlier work
# PC3ML cells = assay: Cell viability, ATP-LITE assay; assay type: cell-based; details: Homo sapiens, PC3-ML, 72 h, read-out: PC3ML EC50
# How it was run: (§1)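 Human cancer cells are grown in F12 or RPMI1640 medium with 5 mM L-glutamine, 5% FBS and penicillin/streptomycin. Cells are seeded at densities chosen by doubling time. Fresh 5% serum medium is added, and test compound is applied 24 h after seeding at varied concentrations in 0.1% DMSO. After 72 h, ATP is read with ATP-LITE reagent and normalized to DMSO-treated controls.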
# Plasma stability = assay type: in vitro ADME; details: rat, 100 µM
# [1] = system: H460 human lung cancer cell line; assay: Cell viability, ATP-LITE assay; assay type: cell-based; details: NCI-H460, 72 h, read-out: H460 EC50
# How it was run: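 H460 cells were grown in F12 or RPMI1640 with 5 mM L-glutamine, 5% FBS and penicillin/streptomycin, then plated at 2000 cells/well. After 24 h, fresh 5% medium was added, followed by test compound at final concentrations in 0.1% DMSO. Viability was read with ATP-LITE after 72 h of treatment, and data were normalized to DMSO-treated cells.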
# [2] = system: RS11846 human lymphoma cell line; assay: Cell viability, ATP-LITE assay; assay type: cell-based; details: 72 h, read-out: RS11846 EC50 (ATP-LITE assay)
# How it was run: as §1
# [3] = Liver microsomal stability; assay type: in vitro ADME; details: rat, microsomes, 4 µM, pH 7.4
# [4] = system: RS11846 human lymphoma cell line; assay: Apoptosis, Annexin V-FITC and propidium iodide assay; assay type: cell-based; details: read-out: RS11846 EC50 (Annexin V-FITC and propidium iodide assay)
# H1299 cells = assay: Cell viability, ATP-LITE assay; assay type: cell-based; details: Homo sapiens, NCI-H1299, 72 h, read-out: H1299 EC50
SMILES,killing Mcl-1 overexpressing cell lines such as the H1299 (H1299),effectiveness against Mcl-1 (Mcl-1),EC50 (PC3ML cells) [µM],Plasma Stability (T=1 hr) (Plasma stability) [%],EC50 [1] [µM],EC50 [2] [µM],Microsomal Stability (T=1 hr) [3] [%],EC50 [4] [µM],EC50 (H1299 cells) [µM]
CN(C)CC[C@H](CSc1ccccc1)Nc1ccc(S(=O)(=O)NC(=O)c2ccc(N3CCN(Cc4ccccc4-c4ccc(Cl)cc4)CC3)cc2)cc1[N+](=O)[O-] [ABT-737],not effective,not effective,,,,,,,
Cc1cc2c(C(C)C)c(O)c(O)cc2c(O)c1-c1c(C)cc2c(C(C)C)c(O)c(O)cc2c1O [Apogossypol],,,10.3,53,5.8,5,60,8.6,
Cc1cc2c(C(C)C)c(O)c(O)c(C=O)c2c(O)c1-c1c(C)cc2c(C(C)C)c(O)c(O)c(C=O)c2c1O [Gossypol],,,3.1,,3,2.2,,4.23,6
